Reference: ChEMBL document CHEMBL1125793 (J Med Chem, 1991)

The molecules below were run against T1, Angiotensin II receptor (Rattus norvegicus, UniProt P29089+P25095+P35351) (assay: Binding affinity against Angiotensin II receptor, from rat adrenal gland).
T1 sequence (P29089 whole entry): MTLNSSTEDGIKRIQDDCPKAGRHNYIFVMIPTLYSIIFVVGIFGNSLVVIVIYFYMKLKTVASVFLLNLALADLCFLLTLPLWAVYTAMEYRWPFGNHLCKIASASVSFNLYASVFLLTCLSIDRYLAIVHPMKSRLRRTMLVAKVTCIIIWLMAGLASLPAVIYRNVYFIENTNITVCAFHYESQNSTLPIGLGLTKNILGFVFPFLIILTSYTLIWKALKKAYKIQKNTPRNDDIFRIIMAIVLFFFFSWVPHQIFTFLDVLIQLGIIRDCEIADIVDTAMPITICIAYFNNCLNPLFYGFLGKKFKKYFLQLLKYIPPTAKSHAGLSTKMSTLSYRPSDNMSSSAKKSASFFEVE
T1 sequence (P25095 whole entry): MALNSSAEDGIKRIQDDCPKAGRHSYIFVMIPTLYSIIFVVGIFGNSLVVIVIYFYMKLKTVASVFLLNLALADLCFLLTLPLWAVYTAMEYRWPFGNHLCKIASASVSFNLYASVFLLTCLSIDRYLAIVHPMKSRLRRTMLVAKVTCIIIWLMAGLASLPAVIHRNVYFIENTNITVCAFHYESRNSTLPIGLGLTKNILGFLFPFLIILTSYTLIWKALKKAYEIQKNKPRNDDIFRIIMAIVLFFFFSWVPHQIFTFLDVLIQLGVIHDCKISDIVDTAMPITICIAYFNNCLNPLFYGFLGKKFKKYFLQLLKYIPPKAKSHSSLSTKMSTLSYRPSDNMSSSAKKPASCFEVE
T1 sequence (P35351 whole entry): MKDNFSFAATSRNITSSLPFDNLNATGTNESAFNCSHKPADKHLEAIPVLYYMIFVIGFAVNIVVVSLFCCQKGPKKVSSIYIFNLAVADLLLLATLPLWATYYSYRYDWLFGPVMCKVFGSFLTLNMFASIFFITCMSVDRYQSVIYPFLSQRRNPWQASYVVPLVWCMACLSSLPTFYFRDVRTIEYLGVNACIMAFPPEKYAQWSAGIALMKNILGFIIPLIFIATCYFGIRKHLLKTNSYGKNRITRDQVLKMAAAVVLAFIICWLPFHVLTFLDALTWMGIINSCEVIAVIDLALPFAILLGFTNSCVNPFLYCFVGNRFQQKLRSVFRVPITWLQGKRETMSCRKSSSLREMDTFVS
Type: tissue-based

| SMILES | IC50 |
| --- | --- |
| COc1ccc(Cn2cnc3c2CC(CO)N(C(=O)C(c2ccccc2)c2ccccc2)C3)cc1C (configuration not stated) | 370 nM |
| O=C(O)C1Cc2c(ncn2Cc2ccccc2)CN1C(=O)C(c1ccccc1)c1ccccc1 (stereo in doubt; 18a) | 440 nM |
| Cc1cccc(Cn2cnc3c2C[C@@H](C(=O)O)N(C(=O)C(c2ccccc2)c2ccccc2)C3)c1 | 150 nM |
| Cc1cc(Cn2cnc3c2C[C@@H](C(=O)O)N(C(=O)C(c2ccccc2)c2ccccc2)C3)ccc1N(C)C | 34 nM |
| O=C(O)C1Cc2c(ncn2Cc2ccccc2)CN1C(=O)C(c1ccc(Cl)cc1)c1ccc(Cl)cc1 (configuration not stated) | 6800 nM |
| O=C(O)[C@@H]1Cc2c(ncn2CCCc2ccccc2)CN1C(=O)C(c1ccccc1)c1ccccc1 | 700 nM |
| CNC(=O)Nc1ccc(Cn2cnc3c2C[C@@H](C(=O)O)N(C(=O)C(c2ccccc2)c2ccccc2)C3)cc1C | 44 nM |
| O=C(O)[C@@H]1Cc2c(ncn2Cc2cccc(C(F)(F)F)c2)CN1C(=O)C(c1ccccc1)c1ccccc1 | 460 nM |
| COc1ccc(C(C(=O)N2Cc3ncn(Cc4ccccc4)c3CC2C(=O)O)c2ccc(OC)cc2)cc1 (configuration not stated) | 610 nM |
| O=C(Cc1ccccc1)N1Cc2ncn(Cc3ccccc3)c2CC1CO (configuration not stated) | 5200 nM |
| O=C(O)C1Cc2c(ncn2Cc2ccccc2)CN1C(=O)C(c1ccccc1)C1CCCC1 (configuration not stated) | 71 nM |
| COc1ccc(Cn2cnc3c2C[C@@H](C(=O)O)N(C(=O)C(c2ccc(Cl)cc2)c2ccc(Cl)cc2)C3)cc1C | 2400 nM |
| O=C(O)[C@@H]1Cc2c(ncn2Cc2ccc(C(F)(F)F)cc2)CN1C(=O)C(c1ccccc1)c1ccccc1 | 190 nM |
| O=C(C(=O)N1Cc2ncn(Cc3ccccc3)c2CC1C(=O)O)c1ccccc1 (configuration not stated) | 2400 nM |
| Cc1ccc(C(C(=O)N2Cc3ncn(Cc4ccccc4)c3CC2C(=O)O)c2ccc(C)cc2)cc1 (configuration not stated) | 1300 nM |
| COc1ccc(C)cc1Cn1cnc2c1C[C@@H](C(=O)O)N(C(=O)C(c1ccccc1)c1ccccc1)C2 | 720 nM |
| CCN(CC)c1ccc(Cn2cnc3c2C[C@@H](C(=O)O)N(C(=O)C(c2ccccc2)c2ccccc2)C3)cc1 | 290 nM |
| O=C(O)C1Cc2c(ncn2Cc2ccccc2)CN1C(=O)c1cccc2ccccc12 (configuration not stated) | 9800 nM |
| COC(=O)C1Cc2c(ncn2Cc2ccc(N(C)C)c(C)c2)CN1C(=O)C(c1ccccc1)c1ccccc1 (configuration not stated) | 350 nM |
| O=C(O)[C@@H]1Cc2c(ncn2Cc2cccc(Cl)c2)CN1C(=O)C(c1ccccc1)c1ccccc1 | 1200 nM |
| O=C(O)C1Cc2c(ncn2Cc2ccccc2)CN1C(=O)C1c2ccccc2-c2ccccc21 (configuration not stated) | 8000 nM |
| COc1ccc(C(C(=O)N2Cc3ncn(Cc4ccc(OC)c(C)c4)c3C[C@H]2C(=O)O)c2ccc(OC)cc2)cc1 | 2000 nM |
| O=C(O)C1Cc2c(ncn2Cc2ccccc2)CN1C(=O)/C=C/c1ccccc1 (configuration not stated) | 2500 nM |
| O=C(O)[C@@H]1Cc2c(ncn2CCC23CC4CC(CC(C4)C2)C3)CN1C(=O)C(c1ccccc1)c1ccccc1 | 130 nM |
| Nc1ccc(C(C(=O)N2Cc3ncn(Cc4ccccc4)c3CC2C(=O)O)c2ccc(N)cc2)cc1 (configuration not stated) | 8400 nM |
| O.O=C(O)[C@@H]1Cc2c(ncn2CC2CCCCC2)CN1C(=O)C(c1ccccc1)c1ccccc1 | 340 nM |
| CN(Cc1ccccc1)C(=O)N1Cc2ncn(Cc3ccccc3)c2CC1C(=O)O (configuration not stated) | 4100 nM |
| O=C(O)C1Cc2c(ncn2Cc2ccccc2)CN1C(=O)Oc1ccccc1 (configuration not stated) | 4600 nM |

What follows are molecules tested against T1, Angiotensin II receptor (assay: Binding affinity for rat brain Angiotensin II receptor).

| SMILES | IC50 |
| --- | --- |
| COc1ccc(Cn2cnc3c2CC(CO)N(C(=O)C(c2ccccc2)c2ccccc2)C3)cc1C (configuration not stated) | 130 nM |
| O=C(O)C1Cc2c(ncn2Cc2ccccc2)CN1C(=O)C(c1ccccc1)c1ccccc1 (stereo in doubt; 18a) | 3800 nM |
| Cc1cccc(Cn2cnc3c2C[C@@H](C(=O)O)N(C(=O)C(c2ccccc2)c2ccccc2)C3)c1 | 1600 nM |
| Cc1cc(Cn2cnc3c2C[C@@H](C(=O)O)N(C(=O)C(c2ccccc2)c2ccccc2)C3)ccc1N(C)C | 210 nM |
| O=C(O)C1Cc2c(ncn2Cc2ccccc2)CN1C(=O)C(c1ccc(Cl)cc1)c1ccc(Cl)cc1 (configuration not stated) | 8200 nM |
| O=C(O)[C@@H]1Cc2c(ncn2CCCc2ccccc2)CN1C(=O)C(c1ccccc1)c1ccccc1 | 400 nM |
| O=C(O)[C@@H]1Cc2c(ncn2Cc2ccc(C(F)(F)F)cc2)CN1C(=O)C(c1ccccc1)c1ccccc1 | 800 nM |
| O=C(O)C1Cc2c(ncn2Cc2ccccc2)CN1C(=O)C1c2ccccc2-c2ccccc21 (configuration not stated) | 19000 nM |
| O=C(O)[C@@H]1Cc2c(ncn2CCC23CC4CC(CC(C4)C2)C3)CN1C(=O)C(c1ccccc1)c1ccccc1 | 170 nM |

The molecules below were run against T2, Angiotensin II receptor (Rattus norvegicus) (UniProt P29089+P25095+P35351) (assay: Inhibitory activity against Angiotensin II receptor, from rat adrenal gland at a concentration of 10 uM).
Type: tissue-based
Outline: (§1)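 Displacement of 125I-Ang II ([…]) from rat adrenal membrane fraction, with test agent at a single 10 μM. Buffer was Tris-HCl, NaCl, 5 mM DTT and BSA; incubation 30 min at 22–25 °C in duplicate.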

| SMILES | inhibition |
| --- | --- |
| O=C(O)C1Cc2c(ncn2Cc2ccccc2)CN1C(=O)c1ccccc1 (configuration not stated) | 12% |
| CC(=O)N1Cc2ncn(Cc3ccccc3)c2CC1C(=O)O (configuration not stated) | 4% |
| O=C(O)C1Cc2ncn(Cc3ccccc3)c2CN1C(=O)Nc1ccccc1 (configuration not stated) | 24% |
| NC(=O)C1Cc2c(ncn2Cc2ccccc2)CN1C(=O)Nc1ccccc1 (configuration not stated) | 14% |

The molecules below were run against T2, Angiotensin II receptor (Rattus norvegicus) (assay: Inhibitory activity against angiotensin II receptor at a concentration of 10 uM in rat).
Outline: as §1

| SMILES | inhibition |
| --- | --- |
| COc1ccc(Cn2cnc3c2C[C@@H](C(=O)O)N(C(=O)C2c4ccccc4-c4ccccc42)C3)cc1C | 27% |
